Assay results: publication PMC8248332 (Chembiochem, 2021)
Square brackets hold non-standard residues; d marks the D form. Peptide text beside a SMILES is read from it. pS = N[C@@H](COP(=O)(O)O)C(=O)O

What was measured:
[1] = target: T1, 14‐3‐3σ (Homo sapiens, UniProt P31947); assay: Isothermal titration calorimetry; assay type: binding; settings: dissolved CRaf (1 mM) into 14‐3‐3σ (50 μM), HEPES 25 mM pH 7.4, 25 °C
T1 sequence (P31947 1-248): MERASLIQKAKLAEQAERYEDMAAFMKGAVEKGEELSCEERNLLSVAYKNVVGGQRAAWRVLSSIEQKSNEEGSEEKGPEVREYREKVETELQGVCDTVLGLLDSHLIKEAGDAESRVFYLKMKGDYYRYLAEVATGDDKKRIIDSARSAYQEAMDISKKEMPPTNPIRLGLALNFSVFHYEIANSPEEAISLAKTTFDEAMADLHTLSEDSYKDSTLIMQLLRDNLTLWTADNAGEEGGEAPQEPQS
Outline: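 14-3-3σ purified by size-exclusion chromatography (20 mM Tris-HCl pH 7.5, 150 mM NaCl, 2 mM DTT), then dialysed into 25 mM HEPES pH 7.4. Cell held 300 μL protein. First injection 0.4 μL, mixing time 0.8 s, 180 s between injections. Enthalpy per injection versus peptide:protein molar ratio fitted sigmoidally; inflection point gives N, slope there gives KD.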

[2] = target: 14‐3‐3ζ; settings: CRaf and the isomer 14‐3‐3ζ; Molzan et al.; cited from earlier work

CC(C)C[C@H](NC(=O)[C@H](CO)NC(=O)CNC(=O)[C@H](CCC(=O)O)NC(=O)[C@H](CO)NC(=O)[C@H](CS)NC(=O)[C@@H]1CCCN1C(=O)[C@H](CO)NC(=O)[C@H](CO)NC(=O)[C@@H](NC(=O)[C@H](CC(N)=O)NC(=O)[C@H](Cc1ccccc1)NC(=O)[C@@H](NC(=O)[C@H](Cc1ccccc1)NC(=O)[C@H](C)NC(=O)[C@H](Cc1c[nH]cn1)NC(=O)[C@@H]1CCCN1C(=O)[C@@H](NC(=O)[C@H](COP(=O)(O)O)NC(=O)[C@H](Cc1ccc(O)cc1)NC(=O)[C@H](CCCNC(=N)N)NC(=O)[C@H](Cc1c[nH]cn1)NC(=O)[C@@H](N)CCC(N)=O)[C@@H](C)O)[C@@H](C)O)[C@@H](C)O)C(=O)N[C@@H](CO)C(=O)N[C@@H](CCC(N)=O)C(=O)N[C@@H](CCCNC(=N)N)C(=O)N[C@@H](CCC(N)=O)C(=O)N[C@@H](CCCNC(=N)N)C(=O)N[C@@H](CO)C(=O)N[C@H](C(=O)N[C@@H](COP(=O)(O)O)C(=O)N[C@H](C(=O)N1CCC[C@H]1C(=O)N[C@@H](CC(N)=O)C(=O)N[C@H](C(=O)N[C@@H](Cc1c[nH]cn1)C(N)=O)C(C)C)[C@@H](C)O)[C@@H](C)O [CRaf] (H-QHRY[pS]TPHAFTFNTSSPCSEGSLSQRQRST[pS]TPNVH-NH2)
binding ratio from ITC (peptide/protein), N [1]: 0.84±0.01 | Kd [2]: 80 nM
